The text below walks through data of ChEMBL document CHEMBL1145908 (J Med Chem, 2003).

Test [1] addresses Human immunodeficiency virus type 1 protease (Human immunodeficiency virus 1) (UniProt Q72874). Nature of the test: Competitive inhibition against HIV-1 Protease.
The target in test [2] is Human immunodeficiency virus type 1 protease (Human immunodeficiency virus 1, UniProt Q72874). Description: In vitro inhibitory activity against HIV-1 Protease. The procedure, abridged:
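Recombinant HIV-1 PR expressed in E. coli (pET9c-PR). Fluorogenic DABCYL-γ-abu-[…]EDANS substrate 5.2 μM, enzyme 7.5 nM, in 100 mM sodium acetate, 1 mM EDTA, 1 M NaCl, pH 4.7, 30 °C, 3% DMSO final. Fluorescence read at ex 340/em 490 nm. IC50 fitted from % inhibition across 0.5–28 μM inhibitor. Ki derived by Zhang's method using 1.88–28 nM enzyme.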

Test [3] deals with Human immunodeficiency virus type 1 protease (Human immunodeficiency virus 1) (UniProt Q72874). Description: Dimerization inhibition against HIV-1 Protease. The gist of the method: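 Recombinant HIV-1 PR expressed in E. coli (pET9c-PR). Hydrolysis of DABCYL-γ-abu-[…]EDANS (5.2 μM) was followed by fluorescence (ex 340/em 490 nm) in 100 mM sodium acetate, 1 mM EDTA, 1 M NaCl, pH 4.7, 30 °C, with 3% DMSO final. Initial rates were taken at ≥7 enzyme levels (1.88–28 nM) per inhibitor concentration. Kic/Kid were obtained by Zhang's method from [E]0/√vi vs √vi plots.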

Test [4] has the same target. Description: Inhibitory activity against HIV-1 Protease at 14 uM.
Test [5] shares this target. Nature of the test: Inhibitory activity against HIV-1 Protease at 28 uM.
For test [6] the target is unchanged. Nature of the test: In vitro inhibitory activity against HIV-1 Protease; No inhibition.

A word on the IC50: it is the concentration needed to halve the response being measured. A word on the inhibition: it is the share of the control response that was lost under treatment. A high value points to strong suppression.

Molecules are shown by their SMILES. Active and inactive are the calls of the source. No cut-off for these calls is given here. Residues, ends and D or L forms follow the SMILES beside them. *: point of attachment. X1 = CC(C)CCC[C@@H](C)[C@H]1CCC2C3CC=C4C[C@H](SC[C@@H]5CCN6CC[C@@H](CSCC(=O)*)NC6=N5)CC[C@]4(C)C3CC[C@@]21C; X3 = CC(C)(C)[Si](OC[C@@H]1CCN2CC[C@@H](COC(=O)CCCCC(=O)*)NC2=N1)(c1ccccc1)c1ccccc1; X5 = CC(C)(C)[Si](OC[C@@H]1CCN2CC[C@@H](CNC(=O)CCCCC(=O)*)NC2=N1)(c1ccccc1)c1ccccc1; X2 = CC(C)(C)[Si](OCC1CCN2CCC(CSCC(=O)*)NC2=N1)(c1ccccc1)c1ccccc1; X4 = O=C(CCCCC(=O)*)OC[C@@H]1CCN2CC[C@@H](CO)N=C2N1; X6 = O=C(CCCCC(=O)*)NC[C@@H]1CCN2CC[C@@H](CO)N=C2N1; OBn = c1ccc(CO*)cc1; Bn = c1ccc(C*)cc1

For `CC(C)CCC[C@@H](C)[C@H]1CCC2C3CC=C4C[C@H](SC[C@@H]5CCN6CC[C@@H](CSCC(=O)NCC(=O)N[C@@H](C)C(=O)N[C@H](C(=O)N[C@@H](CC(C)C)C(=O)N[C@@H](CC(N)=O)C(=O)N[C@@H](Cc7ccccc7)C(=O)OCc7ccccc7)[C@@H](C)OCc7ccccc7)NC6=N5)CC[C@]4(C)C3CC[C@@]21C` (some centres undefined) (X1-GAT(Bn)LNF-OBn), in test [1], the Kic came to 0.4 µM. The compound further returned an IC50 in test [2] of 3 µM. In addition, the Kid in test [3] stood at 0.4 µM. Compound `CC[C@H](C)[C@H](NC(=O)[C@H](C)NC(=O)CSCC1CCN2CCC(CO[Si](c3ccccc3)(c3ccccc3)C(C)(C)C)N=C2N1)C(=O)N[C@H](C(=O)N[C@@H](CC(C)C)C(=O)N[C@@H](Cc1c[nH]c2ccccc12)C(=O)OC)[C@@H](C)OCc1ccccc1` (some centres undefined) (X2-AIT(Bn)LW-OMe) displayed an IC50 in test [2] of 5 µM. The compound also had a Kid in test [3] of 6.5 µM.

With `CC(C)C[C@H](NC(=O)[C@@H](NC(=O)[C@H](C)NC(=O)CNC(=O)CSCC1CCN2CCC(CO[Si](c3ccccc3)(c3ccccc3)C(C)(C)C)N=C2N1)[C@@H](C)OCc1ccccc1)C(=O)N[C@@H](CC(N)=O)C(=O)N[C@@H](Cc1ccccc1)C(=O)O` (some centres undefined) (X2-GAT(Bn)LNF-OH), the half-inhibitory concentration (IC50) in test [2] is 11 µM. `CC[C@H](C)[C@H](NC(=O)CNC(=O)CSCC1CCN2CCC(CO[Si](c3ccccc3)(c3ccccc3)C(C)(C)C)N=C2N1)C(=O)N[C@@H](COCc1ccccc1)C(=O)N[C@@H](Cc1ccc(OCc2ccccc2)cc1)C(=O)N[C@@H](CC(N)=O)C(=O)N[C@@H](CC(C)C)C(=O)OC` (some centres undefined) (X2-GIS(Bn)Y(Bn)NL-OMe) yielded an IC50 in test [2] of 3.3 µM. The compound further showed a Kid in test [3] of 0.29 µM.

For the compound `CC[C@H](C)[C@H](NC(=O)CNC(=O)CSCC1CCN2CCC(CO[Si](c3ccccc3)(c3ccccc3)C(C)(C)C)N=C2N1)C(=O)N[C@@H](CO)C(=O)N[C@@H](Cc1ccc(O)cc1)C(=O)N[C@@H](CC(N)=O)C(=O)N[C@@H](CC(C)C)C(=O)OC` (some centres undefined) (X2-GISYNL-OMe), in test [1], the Kic was 6 µM. Also, the midpoint of inhibition in test [2], the IC50, lay at 5 µM. The compound `COC(=O)[C@H](Cc1ccccc1)NC(=O)[C@H](CC(N)=O)NC(=O)[C@H](CC(C)C)NC(=O)[C@@H](NC(=O)[C@H](C)NC(=O)CCCCC(=O)OC[C@@H]1CCN2CC[C@@H](CO[Si](c3ccccc3)(c3ccccc3)C(C)(C)C)N=C2N1)[C@@H](C)O` (X3-ATLNF-OMe) had a concentration for half-maximal inhibition (IC50) in test [2] of 1.9 µM. Besides, in test [3], the Kid amounted to 0.55 µM. `COC(=O)[C@H](Cc1ccccc1)NC(=O)[C@H](CC(N)=O)NC(=O)[C@H](CC(C)C)NC(=O)[C@@H](NC(=O)[C@H](C)NC(=O)CCCCC(=O)OC[C@@H]1CCN2CC[C@@H](CO)N=C2N1)[C@@H](C)O` (X4-ATLNF-OMe) yielded an inhibition in test [4] of 28%. `COC(=O)[C@H](Cc1ccccc1)NC(=O)[C@H](CC(N)=O)NC(=O)[C@H](CC(C)C)NC(=O)[C@@H](NC(=O)[C@H](C)NC(=O)CCCCC(=O)NC[C@@H]1CCN2CC[C@@H](CO[Si](c3ccccc3)(c3ccccc3)C(C)(C)C)N=C2N1)[C@@H](C)O` (X5-ATLNF-OMe): the inhibition in test [5] turned out to be 28%. `COC(=O)[C@H](Cc1ccccc1)NC(=O)[C@H](CC(N)=O)NC(=O)[C@H](CC(C)C)NC(=O)[C@@H](NC(=O)[C@H](C)NC(=O)CCCCC(=O)NC[C@@H]1CCN2CC[C@@H](CO)N=C2N1)[C@@H](C)O` (X6-ATLNF-OMe): the NI entry in test [6] was “inactive”.

With `CC(C)C[C@H](NC(=O)[C@@H](NC(=O)[C@H](C)NC(=O)CNC(=O)CSCC1CCN2CCC(CO[Si](c3ccccc3)(c3ccccc3)C(C)(C)C)N=C2N1)[C@@H](C)OCc1ccccc1)C(=O)N[C@@H](CC(N)=O)C(=O)N[C@@H](Cc1ccccc1)C(=O)OCc1ccccc1` (stereo in doubt; 6 (S,S)) [listing 1 of 2 here], in test [2], inhibition was half-maximal at 1.6 µM (IC50). `CC(C)C[C@H](NC(=O)[C@@H](NC(=O)[C@H](C)NC(=O)CNC(=O)CSCC1CCN2CCC(CO[Si](c3ccccc3)(c3ccccc3)C(C)(C)C)N=C2N1)[C@@H](C)OCc1ccccc1)C(=O)N[C@@H](CC(N)=O)C(=O)N[C@@H](Cc1ccccc1)C(=O)OCc1ccccc1` (stereo in doubt; 6 (S,S)) [listing 2 of 2 here] had a Kid in test [3] of 0.15 µM. For the compound `CC(C)C[C@H](NC(=O)[C@@H](NC(=O)[C@H](C)NC(=O)CNC(=O)CSCC1CCN2CCC(CO[Si](c3ccccc3)(c3ccccc3)C(C)(C)C)N=C2N1)[C@@H](C)OCc1ccccc1)C(=O)N[C@@H](CC(N)=O)C(=O)N[C@@H](Cc1ccccc1)C(=O)OCc1ccccc1` (stereo in doubt; 6'(R,R)) [listing 1 of 2 here], the IC50 in test [2] is 2 µM.

For the compound `CC(C)C[C@H](NC(=O)[C@@H](NC(=O)[C@H](C)NC(=O)CNC(=O)CSCC1CCN2CCC(CO[Si](c3ccccc3)(c3ccccc3)C(C)(C)C)N=C2N1)[C@@H](C)OCc1ccccc1)C(=O)N[C@@H](CC(N)=O)C(=O)N[C@@H](Cc1ccccc1)C(=O)OCc1ccccc1` (stereo in doubt; 6'(R,R)) [listing 2 of 2 here], the Kid in test [3] worked out at 0.15 µM.
